ChEMBL document CHEMBL1132283, “Further studies on the Dmt-Tic pharmacophore: hydrophobic substituents at the C-terminus endow delta antagonists to manifest mu agonism or mu antagonism” (J Med Chem, 1999)
Where a SMILES comes first, the peptide text is derived from it. [ ]: non-standard residue; d: D form. The star is where a group is joined. Dmt = Cc1cc(O)cc(C)c1C[C@H](N)C(=O)O; Tic = O=C(O)[C@@H]1Cc2ccccc2CN1; NHtBu = CC(C)(C)N*; NHNH2 = NN*

Tests used:
Cavia porcellus [1] = species: Cavia porcellus; experiment: Antagonistic functional bioactivity against […]-receptor from guinea pig ileum(GPI).; conditions: for Kb: read-out: pA2 (converted)
[2] = target: T1, Opioid receptors; mu & delta (Rattus norvegicus) (UniProt P33533+P33535); experiment: Agonist activity ratio (Ki of mu receptors compared to Ki of delta receptors).; assay type: functional
[3] = target: T1, Opioid receptors; mu & delta (Rattus norvegicus); experiment: Antagonistic activity ratio (Ki of mu receptors compared to Ki of delta receptors).; assay type: functional
Mus musculus [4] = species: Mus musculus; experiment: Antagonistic functional bioactivity against delta-receptor from mouse vas deferens(MVD).; conditions: for Kb: read-out: pA2 (converted)
[5] = target: T2, Delta-type opioid receptor (Rattus norvegicus, UniProt P33533); experiment: Binding affinity at Opioid receptor delta 1 from rat brain synaptosomal preparations by [3H]N,N-(Me)2-Dmt-Tic-OH displacement.
In short: (§1)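 Nonspecific binding was set with 2 μM unlabeled peptide, followed by GF/C filtration. Duplicates at 5–9 doses, ≥3 preparations; Ki by Cheng–Prusoff, mean ± SEM.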

[6] = target: T2, Delta-type opioid receptor; experiment: Binding affinity at Opioid receptor delta 1 from rat brain synaptosomal preparations by H-Dmt-Tic-OH displacement.
Mu-type opioid receptor = Mu-type opioid receptor (Rattus norvegicus, UniProt P33535); experiment: Binding affinity at Opioid receptor mu 1 from rat brain synaptosomal preparations by [3H]DAGO displacement.; in short: as §1
Mus musculus [7] = species: Mus musculus; experiment: Antagonistic functional bioactivity against delta-receptor from mouse vas deferens(MVD); conditions: for Kb: read-out: pA2 (converted)
Cavia porcellus [8] = species: Cavia porcellus; experiment: Antagonistic functional bioactivity against […]-receptor from guinea pig ileum(GPI)

Sequence of Mu-type opioid receptor (P33535 whole entry): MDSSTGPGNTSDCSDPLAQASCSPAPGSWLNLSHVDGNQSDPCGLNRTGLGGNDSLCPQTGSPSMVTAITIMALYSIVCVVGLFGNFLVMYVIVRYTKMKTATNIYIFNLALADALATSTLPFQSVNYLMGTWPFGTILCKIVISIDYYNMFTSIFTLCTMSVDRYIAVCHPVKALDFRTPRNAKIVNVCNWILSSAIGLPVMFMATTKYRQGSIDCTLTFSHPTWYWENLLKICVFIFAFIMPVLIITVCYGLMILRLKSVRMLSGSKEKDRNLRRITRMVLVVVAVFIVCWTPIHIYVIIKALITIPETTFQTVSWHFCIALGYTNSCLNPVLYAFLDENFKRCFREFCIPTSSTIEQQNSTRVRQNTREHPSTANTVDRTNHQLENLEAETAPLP
T1 sequence (P33533 whole entry, looked up): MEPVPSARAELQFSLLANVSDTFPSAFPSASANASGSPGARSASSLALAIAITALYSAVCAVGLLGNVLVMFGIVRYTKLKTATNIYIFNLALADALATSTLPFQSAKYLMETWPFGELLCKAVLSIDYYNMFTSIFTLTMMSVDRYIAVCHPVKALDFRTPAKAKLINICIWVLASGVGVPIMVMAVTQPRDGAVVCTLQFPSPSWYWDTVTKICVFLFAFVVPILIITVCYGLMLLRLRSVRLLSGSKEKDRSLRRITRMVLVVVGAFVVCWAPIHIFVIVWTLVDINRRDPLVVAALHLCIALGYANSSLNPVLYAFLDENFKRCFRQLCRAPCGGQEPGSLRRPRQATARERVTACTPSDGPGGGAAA
T1 sequence (P33535 whole entry, looked up): as the sequence (P33535 whole entry) above
T2 sequence (P33533 whole entry): as the sequence (P33533 whole entry, looked up) above

Row | SMILES | EC50 (Cavia porcellus [1]) | Ratio [2] | Ratio [3] | EC50 (Mus musculus [4]) | Ki [5] | Ki [6] | Ki (Mu-type opioid receptor) | Ke (Mus musculus [4]) | Ke (Cavia porcellus [1]) | Kb (Cavia porcellus [1]) | Kb (Mus musculus [4]) | Ke (Mus musculus [7]) | Kb (Mus musculus [7]) | EC50 (Cavia porcellus [8])
1 | CNC(=O)[C@H](C)NC(=O)[C@@H]1Cc2ccccc2CN1C(=O)[C@@H](N)Cc1c(C)cc(O)cc1C (H-[Dmt]-[Tic]-Ala-NHMe) | 290 nM | 100 | 47 | 1290 nM | – | – | – | – | – | – | – | – | – | –
2 | Cc1cc(O)cc(C)c1C[C@H](N)C(=O)N1Cc2ccccc2C[C@@H]1C(=O)NC12C[C@H]3C[C@@H](C1)C[C@@H](C2)C3 | 1680 nM | 0.01 | 0.004 | – | 24.5 nM | 70.3 nM | 0.26 nM | >10000 nM | – | – | – | – | – | –
3 | CNC(=O)[C@@H]1Cc2ccccc2CN1C(=O)[C@H](Cc1c(C)cc(O)cc1C)N(C)C | > 10000 nM | 669 | 1270 | – | – | – | – | 0.41 nM | 0.39 nM | 389 nM | 0.407 nM | – | – | –
4 | Cc1cc(O)cc(C)c1C[C@@H](C(=O)N1Cc2ccccc2C[C@H]1C(=O)O)N1CCCC1 | > 10000 nM | 502 | 573 | – | – | – | – | 121 nM | – | – | 126 nM | – | – | –
5 | Cc1cc(O)cc(C)c1C[C@@H](C(=O)N1Cc2ccccc2C[C@H]1C(=O)NC(C)(C)C)N(C)C | > 10000 nM | – | – | – | – | – | – | 14.1 nM | 0.3 nM | 302 nM | 14.1 nM | – | – | –
6 | Cc1cc(O)cc(C)c1C[C@H](N)C(=O)N1Cc2ccccc2C[C@H]1C(=O)NC12C[C@H]3C[C@@H](C1)C[C@@H](C2)C3 | 36 nM | 3 | 0.8 | 870 nM | 0.26 nM | 1.01 nM | 0.76 nM | >10000 nM | – | – | – | – | – | –
7 | CNC(=O)[C@@H]1Cc2ccccc2CN1C(=O)[C@@H](N)Cc1c(C)cc(O)cc1C (H-[Dmt]-[Tic]-NHMe) | > 10000 nM | – | – | 21200 nM | – | – | – | >10000 nM | 1.15 nM | 1150 nM | – | – | – | –
8 | COC(=O)[C@@H]1Cc2ccccc2CN1C(=O)[C@@H](N)Cc1c(C)cc(O)cc1C (H-[Dmt]-[Tic]-OMe) | – | 44 | 0.8 | – | – | – | – | – | – | – | – | – | – | –
9 | Cc1cc(O)cc(C)c1C[C@H](N)C(=O)N1Cc2ccccc2C[C@H]1C(=O)N[C@@H](C)C(=O)NC12C[C@H]3C[C@@H](C1)C[C@@H](C2)C3 | 1000 nM | – | – | – | 0.073 nM | 0.04 nM | 2.52 nM | 0.51 nM | – | – | 0.513 nM | – | – | –
10 | Cc1cc(O)cc(C)c1C[C@@H](C(=O)N1Cc2ccccc2C[C@H]1C(=O)O)n1cccc1 | – | 338 | 562 | – | – | – | – | – | – | – | – | 408 nM | 407 nM | > 10000 nM
11 | Cc1cc(O)cc(C)c1C[C@H](N)C(=O)N1Cc2ccccc2C[C@H]1C(=O)NC(C)(C)C (H-[Dmt]-[Tic]-NHtBu) | 1040 nM | 14 | 6 | – | – | – | – | 1.74 nM | – | – | 5.75 nM | – | – | –
12 | Cc1cc(O)cc(C)c1CC(CN)C(=O)N1Cc2ccccc2C[C@H]1C(=O)O (stereo not given in full) | – | 155 | 4 | – | – | – | – | – | – | – | – | – | – | –
13 | Cc1cc(O)cc(C)c1C[C@@H](C(=O)N1Cc2ccccc2C[C@@H]1C(=O)NC12C[C@H]3C[C@@H](C1)C[C@@H](C2)C3)N(C)C | 4480 nM | 0.36 | 0.42 | – | 140 nM | 120 nM | 50.5 nM | 128 nM | – | – | 123 nM | – | – | –
14 | Cc1cc(O)cc(C)c1C[C@H](N)C(=O)N1Cc2ccccc2C[C@H]1C(=O)Nc1nn[nH]n1 | – | 53 | 4 | – | – | – | – | – | – | – | – | 36.3 nM | 36.3 nM | 8200 nM
15 | Cc1cc(O)cc(C)c1C[C@@H](C(=O)N1Cc2ccccc2C[C@H]1C(=O)O)N1CCCCC1 | > 10000 nM | 1730 | 2760 | – | – | – | – | 49 nM | – | – | 49 nM | – | – | –
16 | COC(=O)[C@H](C)NC(=O)[C@@H]1Cc2ccccc2CN1C(=O)[C@@H](N)Cc1c(C)cc(O)cc1C (H-[Dmt]-[Tic]-Ala-OMe) | – | 48 | 83 | – | – | – | – | – | – | – | – | – | – | –
17 | Cc1cc(O)cc(C)c1C[C@H](N)C(=O)N1Cc2ccccc2C[C@H]1CC(=O)O | > 10000 nM | – | – | – | – | – | – | 1.41 nM | – | – | 1.58 nM | – | – | –
18 | Cc1cc(O)cc(C)c1C[C@H](N)C(=O)N1Cc2ccccc2C[C@H]1C(=O)NN (H-[Dmt]-[Tic]-NHNH2) | – | 86 | 2 | – | – | – | – | – | – | – | – | – | – | –
19 | Cc1cc(O)cc(C)c1C[C@H](N)C(=O)N1Cc2ccccc2C[C@H]1C(=O)N[C@@H](C)C(=O)NC(C)(C)C (H-[Dmt]-[Tic]-Ala-NHtBu) | > 10000 nM | 61 | 48 | – | – | – | – | 0.69 nM | – | 174 nM | 0.692 nM | – | – | –
20 | Cc1cc(O)cc(C)c1C[C@@H](C(=O)N1Cc2ccccc2C[C@H]1C(=O)NC12C[C@H]3C[C@@H](C1)C[C@@H](C2)C3)N(C)C | 16 nM | 7 | 9 | – | 0.16 nM | 0.12 nM | 1.12 nM | 0.87 nM | – | – | 0.871 nM | – | – | –
